Measured values published in ChEMBL document CHEMBL3045743, “Synthesis and herbicidal activity of isoindoline-1,3-dione substituted benzoxazinone derivatives containing a carboxylic ester group” (J Agric Food Chem, 2009).

Columns and labels:
Assay type in all cases: functional
Amaranthus [1] = experiment: Post-emergence herbicidal activity against Amaranthus ascendens assessed as growth inhibition at 75 g.a.i./ha applied at two-leaf stage measured after 15 days; settings: 360 h, read-out: GI
Method in brief: (§1)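 Pot-grown weeds sown 5 mm deep in greenhouse clay soil (pH 6.5, 1.7% organic matter, CEC 12.9 cmol/kg) at 22-25 °C. Stock diluted with water and sprayed post-emergence: dicots at 2-leaf stage, monocots at 1-leaf stage. Untreated and DMF solvent controls were included. % growth inhibition was scored visually versus untreated controls after 15 days. Triplicates averaged.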

Setaria viridis [2] = experiment: Pre-emergence herbicidal activity against Setaria viridis (green foxtail) assessed as growth inhibition at 75 g.a.i./ha applied 24 hr after seeds were sown measured after 15 days; settings: read-out: GI
Method in brief: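 Preliminary pre-emergence screen at a single rate of 75 g a.i./ha. Stock diluted with water and sprayed on greenhouse pots 24 h after seeds were sown 5 mm deep in clay soil (pH 6.5, 1.7% organic matter); grown at 22-25 °C. Untreated and DMF solvent controls included; triplicate. Visual % growth inhibition vs untreated after 15 days, averaged and banded (>80% top band).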

Echinochloa crus-galli [3] = experiment: Post-emergence herbicidal activity against Echinochloa crus-galli (barnyard grass) assessed as growth inhibition at 75 g.a.i./ha applied at one-leaf stage measured after 15 days; settings: 360 h, read-out: GI; method in brief: as §1
Amaranthus [4] = experiment: Pre-emergence herbicidal activity against Amaranthus ascendens assessed as growth inhibition at 75 g.a.i./ha applied 24 hr after seeds were sown measured after 15 days; settings: read-out: GI
Method in brief: (§2)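 Weeds sown 5 mm deep in pots of greenhouse clay soil (pH 6.5, 37.5% clay, CEC 12.9 cmol/kg) and grown at 22-25 °C. Water-diluted formulation was applied pre-emergence 24 h after sowing. Untreated and DMF solvent controls were included. Growth inhibition was visually rated in % against untreated controls after 15 days, as the mean of triplicates.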

Digitaria sanguinalis [5] = experiment: Post-emergence herbicidal activity against Digitaria sanguinalis (hairy crabgrass) assessed as growth inhibition at 75 g.a.i./ha applied at one-leaf stage measured after 15 days; settings: 360 h, read-out: GI; method in brief: as §1
Abutilon theophrasti [6] = experiment: Pre-emergence herbicidal activity against Abutilon theophrasti (velvetleaf) assessed as growth inhibition at 75 g.a.i./ha applied 24 hr after seeds were sown measured after 15 days; settings: read-out: GI; method in brief: as §2
Echinochloa crus-galli [7] = experiment: Pre-emergence herbicidal activity against Echinochloa crus-galli (barnyard grass) assessed as growth inhibition at 75 g.a.i./ha applied 24 hr after seeds were sown measured after 15 days; settings: read-out: GI; method in brief: as §2
Abutilon theophrasti [8] = experiment: Post-emergence herbicidal activity against Abutilon theophrasti (velvetleaf) assessed as growth inhibition at 75 g.a.i./ha applied at two-leaf stage measured after 15 days; settings: 360 h, read-out: GI; method in brief: as §1
Chenopodium album [9] = experiment: Pre-emergence herbicidal activity against Chenopodium album assessed as growth inhibition at 75 g.a.i./ha applied 24 hr after seeds were sown measured after 15 days; settings: read-out: GI; method in brief: as §2
Setaria viridis [10] = experiment: Post-emergence herbicidal activity against Setaria viridis (green foxtail) assessed as growth inhibition at 75 g.a.i./ha applied at one-leaf stage measured after 15 days; settings: 360 h, read-out: GI; method in brief: as §1
Chenopodium album [11] = experiment: Post-emergence herbicidal activity against Chenopodium album assessed as growth inhibition at 75 g.a.i./ha applied at two-leaf stage measured after 15 days; settings: 360 h, read-out: GI; method in brief: as §1
Digitaria sanguinalis [12] = experiment: Pre-emergence herbicidal activity against Digitaria sanguinalis (hairy crabgrass) assessed as growth inhibition at 75 g.a.i./ha applied 24 hr after seeds were sown measured after 15 days; settings: read-out: GI; method in brief: as §2

Measured: inhibition of growth at 75 g/ha

COC(=O)CN1C(=O)COc2cc(F)c(N3C(=O)c4ccccc4C3=O)cc21
< 50%: Setaria viridis [2] | Echinochloa crus-galli [3] | Digitaria sanguinalis [5] | Echinochloa crus-galli [7] | Setaria viridis [10] | Digitaria sanguinalis [12]
50%: Amaranthus [4] | Abutilon theophrasti [6] | Chenopodium album [9]
> 80%: Amaranthus [1] | Abutilon theophrasti [8] | Chenopodium album [11]

CCOC(=O)CN1C(=O)COc2cc(F)c(N3C(=O)c4ccccc4C3=O)cc21
> 80%: Amaranthus [1] | Abutilon theophrasti [8] | Chenopodium album [11]
< 50%: Setaria viridis [2] | Echinochloa crus-galli [3] | Digitaria sanguinalis [5] | Echinochloa crus-galli [7] | Setaria viridis [10] | Digitaria sanguinalis [12]
50%: Amaranthus [4] | Abutilon theophrasti [6] | Chenopodium album [9]

COC(=O)C(C)N1C(=O)COc2cc(F)c(N3C(=O)c4ccccc4C3=O)cc21 (stereo unspecified)
50%: Echinochloa crus-galli [3] | Digitaria sanguinalis [5] | Setaria viridis [10]
> 80%: Amaranthus [1] | Abutilon theophrasti [8] | Chenopodium album [11]
< 50%: Setaria viridis [2] | Amaranthus [4] | Abutilon theophrasti [6] | Echinochloa crus-galli [7] | Chenopodium album [9] | Digitaria sanguinalis [12]

CCOC(=O)CN1C(=O)COc2cc(F)c(N3C(=O)c4cc(Cl)c(Cl)cc4C3=O)cc21
50%: Amaranthus [1] | Abutilon theophrasti [8] | Chenopodium album [11]
< 50%: Setaria viridis [2] | Echinochloa crus-galli [3] | Amaranthus [4] | Digitaria sanguinalis [5] | Abutilon theophrasti [6] | Echinochloa crus-galli [7] | Chenopodium album [9] | Setaria viridis [10] | Digitaria sanguinalis [12]

CCOC(=O)C(C)N1C(=O)COc2cc(F)c(N3C(=O)c4ccc([N+](=O)[O-])cc4C3=O)cc21 (stereo unspecified)
50%: Chenopodium album [9]
< 50%: Amaranthus [1] | Setaria viridis [2] | Echinochloa crus-galli [3] | Amaranthus [4] | Digitaria sanguinalis [5] | Abutilon theophrasti [6] | Echinochloa crus-galli [7] | Abutilon theophrasti [8] | Setaria viridis [10] | Chenopodium album [11] | Digitaria sanguinalis [12]

CCOC(=O)C(C)N1C(=O)COc2cc(F)c(N3C(=O)c4cc(Cl)c(Cl)cc4C3=O)cc21 (stereo unspecified)
< 50%: Amaranthus [1] | Setaria viridis [2] | Echinochloa crus-galli [3] | Amaranthus [4] | Digitaria sanguinalis [5] | Abutilon theophrasti [6] | Echinochloa crus-galli [7] | Abutilon theophrasti [8] | Chenopodium album [9] | Setaria viridis [10] | Digitaria sanguinalis [12]
50%: Chenopodium album [11]

CCOC(=O)C(C)N1C(=O)COc2cc(F)c(N3C(=O)c4ccc(C)cc4C3=O)cc21 (stereo unspecified)
50%: Chenopodium album [9]
> 80%: Abutilon theophrasti [8]
< 50%: Amaranthus [1] | Setaria viridis [2] | Echinochloa crus-galli [3] | Amaranthus [4] | Digitaria sanguinalis [5] | Abutilon theophrasti [6] | Echinochloa crus-galli [7] | Setaria viridis [10] | Chenopodium album [11] | Digitaria sanguinalis [12]

CCOC(=O)CN1C(=O)COc2cc(F)c(N3C(=O)c4ccc(C)cc4C3=O)cc21
< 50%: Setaria viridis [2] | Echinochloa crus-galli [3] | Amaranthus [4] | Digitaria sanguinalis [5] | Abutilon theophrasti [6] | Echinochloa crus-galli [7] | Chenopodium album [9] | Setaria viridis [10] | Digitaria sanguinalis [12]
50%: Amaranthus [1] | Abutilon theophrasti [8] | Chenopodium album [11]
